As a reminder, the IC50 is the concentration that inhibits the measured activity by half.

Consider one molecule from ChEMBL document CHEMBL4354879, “Bioisosteric Discovery of NPA101.3, a Second-Generation RET/VEGFR2 Inhibitor Optimized for Single-Agent Polypharmacology” (J Med Chem, 2020).

Structures are written as SMILES. The source made the active and inactive calls. The calls are words filed in the database; no cut-off is given here.

For data set [1], the target named is Tyrosine-protein kinase HCK (Homo sapiens) (UniProt P08631). Nature of the data set: Binding affinity to wild-type human full length HCK (M22 to P526 residues) expressed in bacterial expression system at 100 nM by Kinomescan method relative to control.
Chain of Tyrosine-protein kinase HCK (Homo sapiens) (P08631 2-526 limits assumed): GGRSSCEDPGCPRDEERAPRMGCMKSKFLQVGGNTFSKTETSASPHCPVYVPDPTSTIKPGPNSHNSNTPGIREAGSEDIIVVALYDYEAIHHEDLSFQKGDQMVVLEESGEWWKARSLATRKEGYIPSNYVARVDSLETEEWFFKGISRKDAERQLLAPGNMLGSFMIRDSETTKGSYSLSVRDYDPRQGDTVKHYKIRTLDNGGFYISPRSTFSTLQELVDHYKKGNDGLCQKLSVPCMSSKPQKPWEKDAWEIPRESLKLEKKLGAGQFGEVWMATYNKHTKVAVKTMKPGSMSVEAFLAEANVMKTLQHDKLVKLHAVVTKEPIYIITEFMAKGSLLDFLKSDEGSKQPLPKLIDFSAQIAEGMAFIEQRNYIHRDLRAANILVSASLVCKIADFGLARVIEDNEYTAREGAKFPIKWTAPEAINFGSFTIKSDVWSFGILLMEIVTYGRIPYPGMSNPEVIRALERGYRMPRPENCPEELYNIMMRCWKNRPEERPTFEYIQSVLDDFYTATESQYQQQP
Data set [2] has as its target High affinity nerve growth factor receptor (Homo sapiens, UniProt P04629). Nature of the data set: Binding affinity to wild-type human partial length TRKA (G475 to G790 residues) expressed in mammalian expression system at 100 nM by Kinomescan method relative to control.
Data set [3] has as its system Proto-oncogene tyrosine-protein kinase receptor Ret (Homo sapiens), P07949 [A883F]. Nature of the data set: Inhibition of RET isoform 9 A883F mutant (unknown origin) expressed in rat Rat1 assessed as reduction in RET phosphorylation at Y1062 residue at 1 to 100 nM measured after 2 hrs by Western blot analysis. The data set is classed as cell-based. The method in brief: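 Serum-starved RAT1 (RET point mutants) or NIH3T3 (RET rearrangements) cells expressing short RET-9 isoform, treated 2 h; 50 μg total lysate immunoblotted with anti-phospho-Y1062 and anti-phospho-Y905 RET antibodies, normalized to total RET; ECL detection. Compound from 50 mM DMSO stock diluted in growth medium.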
A general note: In western blotting, separated proteins are transferred to a membrane and probed.

Data set [4] deals with Proto-oncogene tyrosine-protein kinase receptor Ret (Homo sapiens), P07949 [M918T]. Nature of the data set: Inhibition of Ret isoform 9 M918T mutant in human MZ-CRC-1 cells assessed as reduction in phosphorylation at Y1062 residue at 0.3 to 30 nM measured after 2 hrs by Western blot analysis. It is filed as cell-based.
Chain of Proto-oncogene tyrosine-protein kinase receptor Ret (Homo sapiens), P07949 [M918T] (P07949 whole entry M918T, canonical isoform): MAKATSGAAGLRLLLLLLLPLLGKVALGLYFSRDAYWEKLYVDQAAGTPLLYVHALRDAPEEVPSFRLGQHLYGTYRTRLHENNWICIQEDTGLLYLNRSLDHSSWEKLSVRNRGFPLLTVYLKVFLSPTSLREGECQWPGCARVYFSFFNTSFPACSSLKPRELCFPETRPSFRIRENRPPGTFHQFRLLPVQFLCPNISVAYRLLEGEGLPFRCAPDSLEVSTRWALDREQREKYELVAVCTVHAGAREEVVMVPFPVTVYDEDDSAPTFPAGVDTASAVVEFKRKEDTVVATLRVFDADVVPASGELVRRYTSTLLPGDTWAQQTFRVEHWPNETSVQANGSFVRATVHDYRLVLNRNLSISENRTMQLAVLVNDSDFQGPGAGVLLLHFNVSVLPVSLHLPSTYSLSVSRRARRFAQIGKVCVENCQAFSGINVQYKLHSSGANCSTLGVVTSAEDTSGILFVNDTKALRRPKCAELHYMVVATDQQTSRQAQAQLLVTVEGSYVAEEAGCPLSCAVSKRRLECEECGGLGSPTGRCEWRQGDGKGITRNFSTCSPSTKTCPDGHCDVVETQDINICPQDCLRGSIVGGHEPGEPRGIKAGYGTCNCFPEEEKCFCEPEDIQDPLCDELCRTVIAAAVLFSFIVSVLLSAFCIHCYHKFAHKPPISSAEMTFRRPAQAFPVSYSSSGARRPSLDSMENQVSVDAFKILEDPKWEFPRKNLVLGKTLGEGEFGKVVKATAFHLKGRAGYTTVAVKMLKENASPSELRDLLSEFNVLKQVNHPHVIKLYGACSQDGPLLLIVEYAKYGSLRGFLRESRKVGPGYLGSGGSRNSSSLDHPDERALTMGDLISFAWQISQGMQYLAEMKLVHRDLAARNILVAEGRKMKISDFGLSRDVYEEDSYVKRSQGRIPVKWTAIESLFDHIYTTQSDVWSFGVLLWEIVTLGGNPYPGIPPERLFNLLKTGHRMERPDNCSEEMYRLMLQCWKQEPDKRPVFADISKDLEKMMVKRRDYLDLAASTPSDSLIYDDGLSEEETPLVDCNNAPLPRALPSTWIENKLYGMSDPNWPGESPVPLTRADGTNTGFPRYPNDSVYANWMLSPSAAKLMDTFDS
The test system is the same in data set [5]. Nature of the data set: Inhibition of Ret isoform 9 M918T mutant in human MZ-CRC-1 cells assessed as reduction in SHC phosphorylation at 0.3 to 30 nM measured after 2 hrs by Western blot analysis. It is filed as cell-based.
Data set [6] deals with Coiled-coil domain-containing protein 6/Tyrosine-protein kinase receptor RET (Homo sapiens) (UniProt P07949+Q16204). Nature of the data set: Inhibition of CCDC6/RET in human LC2/ad cells assessed as reduction in MAPK phosphorylation at 0.3 to 30 nM measured after 2 hrs by Western blot analysis. The data set is classed as cell-based.
Chain of Coiled-coil domain-containing protein 6/Tyrosine-protein kinase receptor RET (Homo sapiens) (P07949 29-1114 limits assumed): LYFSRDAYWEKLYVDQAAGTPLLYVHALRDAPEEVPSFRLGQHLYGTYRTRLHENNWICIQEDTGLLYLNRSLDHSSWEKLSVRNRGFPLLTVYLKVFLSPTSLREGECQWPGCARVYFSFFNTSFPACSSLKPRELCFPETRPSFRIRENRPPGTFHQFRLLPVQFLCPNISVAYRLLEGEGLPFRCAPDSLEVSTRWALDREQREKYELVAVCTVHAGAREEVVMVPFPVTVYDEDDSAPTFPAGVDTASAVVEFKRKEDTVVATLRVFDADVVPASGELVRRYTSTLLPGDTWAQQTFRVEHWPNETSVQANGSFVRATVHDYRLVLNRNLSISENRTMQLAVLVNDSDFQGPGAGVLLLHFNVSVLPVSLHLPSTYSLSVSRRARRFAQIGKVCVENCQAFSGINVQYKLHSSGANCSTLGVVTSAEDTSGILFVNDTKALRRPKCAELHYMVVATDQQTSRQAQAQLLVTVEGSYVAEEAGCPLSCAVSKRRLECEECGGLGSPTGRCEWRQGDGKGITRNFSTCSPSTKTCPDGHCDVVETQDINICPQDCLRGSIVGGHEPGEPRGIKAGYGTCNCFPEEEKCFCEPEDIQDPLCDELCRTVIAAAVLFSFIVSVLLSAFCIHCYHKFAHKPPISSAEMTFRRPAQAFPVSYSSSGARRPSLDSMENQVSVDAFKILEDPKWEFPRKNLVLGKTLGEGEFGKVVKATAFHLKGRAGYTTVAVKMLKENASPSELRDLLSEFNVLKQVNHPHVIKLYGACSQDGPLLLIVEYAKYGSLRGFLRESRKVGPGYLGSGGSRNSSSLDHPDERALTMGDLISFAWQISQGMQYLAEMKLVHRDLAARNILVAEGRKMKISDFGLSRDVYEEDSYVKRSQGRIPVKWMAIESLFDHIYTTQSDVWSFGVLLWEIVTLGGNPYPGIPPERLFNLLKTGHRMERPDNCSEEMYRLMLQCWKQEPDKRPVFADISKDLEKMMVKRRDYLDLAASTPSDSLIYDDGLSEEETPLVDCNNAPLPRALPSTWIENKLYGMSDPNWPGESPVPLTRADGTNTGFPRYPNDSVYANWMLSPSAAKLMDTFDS
Chain of Coiled-coil domain-containing protein 6/Tyrosine-protein kinase receptor RET (Homo sapiens) (Q16204 2-474 partner limits assumed): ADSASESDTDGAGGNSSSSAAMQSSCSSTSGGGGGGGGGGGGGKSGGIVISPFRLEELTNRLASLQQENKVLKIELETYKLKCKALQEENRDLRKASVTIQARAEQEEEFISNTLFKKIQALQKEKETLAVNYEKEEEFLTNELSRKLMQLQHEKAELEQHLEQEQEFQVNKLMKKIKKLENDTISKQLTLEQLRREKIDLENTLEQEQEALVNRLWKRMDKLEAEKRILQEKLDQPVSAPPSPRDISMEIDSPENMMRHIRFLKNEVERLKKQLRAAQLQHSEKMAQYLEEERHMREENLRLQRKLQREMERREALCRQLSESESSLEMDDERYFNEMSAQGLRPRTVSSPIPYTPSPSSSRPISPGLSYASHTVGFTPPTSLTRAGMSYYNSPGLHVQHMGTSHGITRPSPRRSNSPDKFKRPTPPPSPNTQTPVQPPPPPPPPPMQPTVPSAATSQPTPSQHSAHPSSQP
For the next data set, the species on record is Homo sapiens. Nature of the data set: Effect on MAPK phosphorylation in RET deficient human Nthy-ori 3-1 cells at 1 to 100 nM measured after 2 hrs by western blot analysis.
The test system of a further data set is BCPAP. Nature of the data set: Effect on MAPK phosphorylation in RET deficient human BCPAP cells at 1 to 100 nM measured after 2 hrs by western blot analysis. It is filed as cell-based.
Data set [7] deals with T1, SHC-transforming protein 1 (Homo sapiens) (UniProt P29353).
T1 sequence (whole entry): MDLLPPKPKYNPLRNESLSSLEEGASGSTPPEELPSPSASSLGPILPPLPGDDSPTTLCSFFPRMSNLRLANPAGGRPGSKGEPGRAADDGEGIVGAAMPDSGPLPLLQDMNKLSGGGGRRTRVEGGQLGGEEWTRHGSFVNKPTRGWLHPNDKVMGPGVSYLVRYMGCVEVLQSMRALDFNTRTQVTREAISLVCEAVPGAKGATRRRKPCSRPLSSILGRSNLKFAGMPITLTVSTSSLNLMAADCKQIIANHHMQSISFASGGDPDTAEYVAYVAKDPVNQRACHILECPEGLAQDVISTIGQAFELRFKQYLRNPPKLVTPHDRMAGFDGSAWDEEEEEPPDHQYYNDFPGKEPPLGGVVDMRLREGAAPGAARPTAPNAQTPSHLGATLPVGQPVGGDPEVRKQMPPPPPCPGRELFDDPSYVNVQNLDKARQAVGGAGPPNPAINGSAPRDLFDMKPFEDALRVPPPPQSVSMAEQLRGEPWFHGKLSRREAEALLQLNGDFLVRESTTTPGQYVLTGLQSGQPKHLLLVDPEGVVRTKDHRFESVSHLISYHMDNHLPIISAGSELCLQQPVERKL
Nature of the data set: Effect on SHC phosphorylation in RET deficient human Calu1 cells at 1 to 100 nM measured after 2 hrs by western blot analysis.

Data set [8] can be described thus: Inhibition of NCOA4/RET […] (unknown origin) expressed in mouse BAF3 cells assessed as reduction in cell proliferation supplemented with fresh medium containing compound for every 2 to 3 days and measured daily. The data set is classed as cell-based.
A further data set deals with A549. Nature of the data set: Cytotoxicity against RET deficient human A549 cells supplemented with fresh medium containing compound for every 2 to 3 days measured during compound dosing. It is filed as functional, cell-based. In a few lines: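 Human RET-negative lines were seeded in six-well plates at 10000 cells/well, in 5% FCS (Nthy-ori-3-1) or 10% FCS (BCPAP, 8505-C, CALU-1, A549, PC-9). Drug or vehicle was added the day after plating, with medium changed every 2–3 days. Cells were counted every 2–3 days. IC50 was fitted from the last day of the growth curves.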

Data set [9] has as its system Mus musculus. Nature of the data set: In vivo inhibition of VEGFR2 in BALB/c nu/nu mouse implanted with mouse NIH/3T3 cells harboring RET isoform 9 C634R mutant assessed as reduction in VEGFR2 phosphorylation at 3 mg/kg, po administered once daily via gavage for 3 days measured 3 hrs post-last dose by Western blot analysis. The data set is classed as functional, organism-based.

In data set [10] the test system is Mus musculus. Nature of the data set: In vivo inhibition of HRAS G12V mutant transfected in mouse NIH/3T3 cells implanted BALB/c nu/nu mouse assessed as reduction in MAPK phosphorylation in tumor at 1 mg/kg, po administered once daily via gavage for 3 days measured 3 hrs post-last dose by Western blot analysis. The data set is classed as functional, organism-based.

The nature of data set [11]: Toxicity in BALB/c nu/nu mouse assessed as change in alkaline phosphatase level at 10 mg/kg, po administered daily for 7 days. The settings on record: in vivo, 168 h. The data set is classed as organism-based. The method in brief: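 Mice dosed orally with 10 mg/kg/day for 7 days; standard blood markers of organ damage measured.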
A short description of data set [12]: Toxicity in BALB/c nu/nu mouse assessed as change in total protein level at 10 mg/kg, po administered daily for 7 days. The data set is classed as organism-based. The note with it: in vivo, 168 h.

Chain of High affinity nerve growth factor receptor (P04629 33-796 limits assumed): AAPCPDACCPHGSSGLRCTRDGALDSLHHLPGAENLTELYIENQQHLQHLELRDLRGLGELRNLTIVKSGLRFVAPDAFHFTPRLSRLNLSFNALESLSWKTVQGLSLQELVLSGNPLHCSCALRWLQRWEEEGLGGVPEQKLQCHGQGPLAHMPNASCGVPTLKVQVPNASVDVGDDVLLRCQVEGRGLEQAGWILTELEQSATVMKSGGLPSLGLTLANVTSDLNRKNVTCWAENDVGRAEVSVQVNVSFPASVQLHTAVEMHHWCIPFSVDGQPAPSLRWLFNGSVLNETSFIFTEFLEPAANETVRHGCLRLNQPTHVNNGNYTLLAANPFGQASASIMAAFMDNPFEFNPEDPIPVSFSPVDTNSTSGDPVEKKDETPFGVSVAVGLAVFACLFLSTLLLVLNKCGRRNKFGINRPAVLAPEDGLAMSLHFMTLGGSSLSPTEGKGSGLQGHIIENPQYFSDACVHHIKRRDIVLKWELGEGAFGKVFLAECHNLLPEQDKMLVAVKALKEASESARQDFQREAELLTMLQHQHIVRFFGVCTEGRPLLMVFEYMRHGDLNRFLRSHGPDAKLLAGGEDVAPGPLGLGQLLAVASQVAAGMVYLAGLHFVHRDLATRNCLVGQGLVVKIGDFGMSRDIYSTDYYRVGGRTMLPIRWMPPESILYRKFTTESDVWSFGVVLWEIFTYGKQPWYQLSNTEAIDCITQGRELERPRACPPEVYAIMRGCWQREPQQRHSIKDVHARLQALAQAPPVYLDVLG
Chain of Proto-oncogene tyrosine-protein kinase receptor Ret (Homo sapiens), P07949 [A883F] (P07949 whole entry A883F, canonical isoform): as the sequence (P07949 whole entry M918T, canonical isoform) above, with A883F, T918M counted along it

`CC(C)(C)c1cc(NC(=O)Cc2ccc(-n3cnc4cc(-c5ccc(S(C)(=O)=O)cc5)ccc43)cc2)no1`: the Activity in [1] is > 90%; in data set [2] it was > 90%; in data set [11] it was “Non-Toxic”; in data set [12] it was “Non-Toxic”. Further, the inhibition result (in data set [3]; in data set [4]; in [5]; in the data set with Mus musculus [9]) was “Active” throughout. Moreover, the inhibition entry (in data set [6]; in the data set with Mus musculus [10]) was “inactive” each time. The outcome (in the data set listed under Homo sapiens; with BCPAP; in [7]) was inactive. In addition, the figures for the IC50 (in [8]; in the data set on A549) were 3.1 nM and > 100 nM, respectively.
